≈ marks a conversion by molar mass, not a printed value. Blank lines part the entries; values can stand above or below the compound they belong to. Calls of active or inactive are those of the source. The calls are words filed in the database; no cut-off is given here.
What was measured:
[1] = system: Human alphaherpesvirus 2; experiment: Tested in vitro for minimum inhibitory activity against Herpes simplex virus type -2 (HSV-2); Inactive; assay type: functional, organism-based
[2] = system: Human alphaherpesvirus 2; experiment: Tested in vitro for minimum inhibitory activity against Herpes simplex virus type -2 (HSV-2); assay type: functional
[3] = species on record: Mus musculus; experiment: Effect on the survival rate of mice infected intravaginally with Herpes simplex virus type -2 (HSV-2) at 1.25% dosage twice in a day; assay type: functional
In short: (§1)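 Mice infected intravaginally with a tampon (dental pellet) saturated with HSV suspension. Aqueous drug solution given intravaginally b.i.d. on cotton tampons, starting 4 h postinfection. Each tampon stayed in 24 h, was re-moistened with 0.02 mL drug 6 h after insertion, and was replaced daily. Deaths were recorded daily to 14 days. Read-out: % survival and average survival time, with survivors scored >14 days.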

[4] = species on record: Mus musculus; experiment: Effect on the survival rate of mice infected intravaginally with Herpes simplex virus type -2 (HSV-2) at 5% dosage twice in a day; assay type: functional; in short: as §1
[5] = species on record: Mus musculus; experiment: Effect on the survival rate of mice infected intravaginally with Herpes simplex virus type -2 (HSV-2) at 2.5% dosage twice in a day; assay type: functional; in short: as §1
[6] = species on record: Mus musculus; experiment: Number of mice recovered from virus infected with Herpes simplex virus type-2 at 1.25% dosage twice in 1st day out of 10 mice sampled; assay type: functional
In short: (§2)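 Mice were infected intravaginally with HSV-2 Curtis strain. Starting 4 h postinfection, they were treated intravaginally with cotton tampons saturated with 10, 5, 2.5 or 1.25% drug solution, replaced daily, plus 0.02 mL added 6 h later. Vaginal washings with 1.5 mL M-199 were taken each morning on days 1–7, frozen at −70 °C and assayed in BSC-1 cells. Read-out: mice with recoverable virus/mice sampled.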

[7] = species on record: Mus musculus; experiment: Number of mice recovered from virus infected with Herpes simplex virus type-2 at 10% dosage twice in 4 th day out of 10 mice sampled; assay type: functional; in short: as §2
[8] = system: Mus musculus; experiment: Effect on the survival rate of mice infected with HSV-1 administered intravaginally at 10% dosage twice in a day; assay type: functional; in short: as §1
[9] = species on record: Mus musculus; experiment: Number of mice recovered from virus infected with Herpes simplex virus type-2 at 5% dosage twice in 7 th day out of 8 mice sampled; assay type: functional; in short: as §2
[10] = system: Mus musculus; experiment: Effect on the survival rate of mice iinfected with HSV-1 administered intravaginally at 2.5% dosage twice in a day; assay type: functional; in short: as §1
[11] = system: Mus musculus; experiment: Effect on the survival rate of mice infected with HSV-1 administered intravaginally at 1.25% dosage twice in a day; assay type: functional; in short: as §1
[12] = system: Mus musculus; experiment: Effect on the survival rate of mouse infected with herpes genitalis (HSV-2) administered intravaginally at 5% twice in a day; assay type: functional
[13] = system: Mus musculus; experiment: Effect on the survival rate of mice iinfected with HSV-1 administered intravaginally at 1.25% dosage twice in a day; assay type: functional; in short: as §1
[14] = system: Mus musculus; experiment: Effect on the survival rate of mice infected with HSV-2 administered intravaginally at 5% dosage twice in a day; assay type: functional; in short: as §1
[15] = species on record: Mus musculus; experiment: Number of mice recovered from virus infected with Herpes simplex virus type-2 at 2.5% dosage twice in 1st day out of 10 mice sampled; assay type: functional; in short: as §2
[16] = species on record: Mus musculus; experiment: Number of mice recovered from virus infected with Herpes simplex virus type-2 at 2.5% dosage twice in 4 th day out of 10 mice sampled; assay type: functional; in short: as §2
[17] = species on record: Mus musculus; experiment: Number of mice recovered from virus infected with Herpes simplex virus type-2 at 5% dosage twice in 1 st day out of 10 mice sampled; assay type: functional; in short: as §2
[18] = species on record: Mus musculus; experiment: Number of mice recovered from virus infected with Herpes simplex virus type-2 at 5% dosage twice in 3 rd day out of 10 mice sampled; assay type: functional; in short: as §2
[19] = system: Mus musculus; experiment: Effect on the survival rate of mouse infected with herpes genitalis (HSV-2) administered intravaginally at 5% dosage twice in a day; assay type: functional
In short: (§3)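 HSV-2 mouse genital model, infected intravaginally. Drug prepared in water + 1% gum tragacanth and given intravaginally b.i.d. via saturated cotton tampons, starting 4 h postinfection. Tampons were re-dosed with 0.02 mL 6 h after insertion and replaced daily. Test ended at day 14, with survivors assigned survival time >14 days. Read-out: % survival and average survival time.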

[20] = species on record: Mus musculus; experiment: Number of mice recovered from virus infected with Herpes simplex virus type-2 at 5% dosage twice in 6 th day out of 8 mice sampled; assay type: functional; in short: as §2
[21] = species on record: Mus musculus; experiment: Number of mice recovered from virus infected with Herpes simplex virus type-2 at 10% dosage twice in 1st day out of 10 mice sampled; assay type: functional; in short: as §2
[22] = species on record: Mus musculus; experiment: Number of mice recovered from virus infected with Herpes simplex virus type-2 at 10% dosage twice in 6 th day out of 10 mice sampled; assay type: functional; in short: as §2
[23] = species on record: Mus musculus; experiment: Number of mice recovered from virus infected with Herpes simplex virus type-2 at 5% dosage twice in 4 th day out of 10 mice sampled; assay type: functional; in short: as §2
[24] = species on record: Mus musculus; experiment: Number of mice recovered from virus infected with Herpes simplex virus type-2 at 1.25% dosage twice in 7 th day out of 10 mice sampled; assay type: functional; in short: as §2
[25] = species on record: Mus musculus; experiment: Number of mice recovered from virus infected with Herpes simplex virus type-2 at 2.5% dosage twice in 6 th day out of 10 mice sampled; assay type: functional; in short: as §2
[26] = species on record: Mus musculus; experiment: Number of mice recovered from virus infected with Herpes simplex virus type-2 at 10% dosage twice in 7 th day out of 10 mice sampled; assay type: functional; in short: as §2
[27] = species on record: Mus musculus; experiment: Number of mice recovered from virus infected with Herpes simplex virus type-2 at 2.5% dosage twice in 7 th day out of 8 mice sampled; assay type: functional; in short: as §2
[28] = system: Mus musculus; experiment: Effect on the survival rate of mice infected with HSV-2 administered intravaginally at 2.5% dosage twice in a day; assay type: functional; in short: as §1
[29] = species on record: Mus musculus; experiment: Number of mice recovered from virus infected with Herpes simplex virus type-2 at 1.25% dosage twice in 4 th day out of 10 mice sampled; assay type: functional; in short: as §2
[30] = species on record: Mus musculus; experiment: Number of mice recovered from virus infected with Herpes simplex virus type-2 at 10% dosage twice in 3 rd day out of 10 mice sampled; assay type: functional; in short: as §2
[31] = species on record: Mus musculus; experiment: Number of mice recovered from virus infected with Herpes simplex virus type-2 at 1.25% dosage twice in 3 rd day out of 10 mice sampled; assay type: functional; in short: as §2
[32] = species on record: Mus musculus; experiment: Number of mice recovered from virus infected with Herpes simplex virus type-2 at 2.5% dosage twice in 2 nd day out of 10 mice sampled; assay type: functional; in short: as §2
[33] = species on record: Mus musculus; experiment: Number of mice recovered from virus infected with Herpes simplex virus type-2 at 5% dosage twice in 2 nd day out of 10 mice sampled; assay type: functional; in short: as §2
[34] = system: Mus musculus; experiment: Effect on the survival rate of mice infected with HSV-2 administered intravaginally at 10% dosage twice in a day; assay type: functional; in short: as §1
[35] = system: Mus musculus; experiment: Effect on the survival rate of mice infected with HSV-1 administered intravaginally at 2.5% dosage twice in a day; assay type: functional; in short: as §1
[36] = species on record: Mus musculus; experiment: Number of mice recovered from virus infected with Herpes simplex virus type-2 at 2.5% dosage twice in 3 rd day out of 10 mice sampled; assay type: functional; in short: as §2
[37] = system: Mus musculus; experiment: Effect on the survival rate of mice infected with HSV-1 administered intravaginally at 5% dosage twice in a day; assay type: functional; in short: as §1
[38] = species on record: Mus musculus; experiment: Number of mice recovered from virus infected with Herpes simplex virus type-2 at 10% dosage twice in 2 nd day out of 10 mice sampled; assay type: functional; in short: as §2
[39] = system: Mus musculus; experiment: Effect on the survival rate of mouse infected with herpes genitalis (HSV-2) administered intravaginally at 2% dosage twice in a day; assay type: functional; in short: as §3
[40] = system: Mus musculus; experiment: Effect on the survival rate of mice infected with HSV-2 administered intravaginally at 1.25% dosage twice in a day; assay type: functional; in short: as §1
[41] = species on record: Mus musculus; experiment: Number of mice recovered from virus infected with Herpes simplex virus type-2 at 1.25% dosage twice in 2 nd day out of 10 mice sampled; assay type: functional; in short: as §2

Structure (SMILES): COc1ccc(OCCCCCCc2c(C)n[nH]c2C)c(Cl)c1
MIC [2]: 3 µg/mL (≈ 8.91 µM)

Structure (SMILES): CCCCn1nc(C)c(CCCCCCOc2ccc(OC)cc2Cl)c1C
MIC [2]: 6 µg/mL (≈ 15.3 µM)

Structure (SMILES): CCc1nn(C)c(CC)c1CCCCCCOc1ccc(OC)cc1Cl
MIC [2]: 6 µg/mL (≈ 15.8 µM)

Structure (SMILES): CCc1n[nH]c(CC)c1CCCCCCOc1ccc(OC)cc1Cl
Average survival [3]: >10 days | Survival [3]: 30% | Average survival [4]: >11 days | Survival [4]: 60% | Average survival [5]: >11 days | Survival [5]: 40% | MIC [2]: 6 µg/mL (≈ 16.4 µM)

Structure (SMILES): CCc1n[nH]c(CC)c1CCCCCCOc1ccc(OC)cc1Cl.CS(=O)(=O)O
No. of mice receovered [6]: 0 | No. of mice receovered [7]: 0 | Average survival [8]: >13 days | Survival [8]: 70% | No. of mice receovered [9]: 0 | Survival [10]: 40% | Average survival [11]: >10 days | Survival [12]: 80% | Survival [13]: 30% | Average survival [14]: >13 days | Survival [14]: 90% | No. of mice receovered [15]: 0 | No. of mice receovered [16]: 0 | No. of mice receovered [17]: 1 | No. of mice receovered [18]: 0 | Average survival [19]: >13 days | No. of mice receovered [20]: 0 | No. of mice receovered [21]: 0 | No. of mice receovered [22]: 0 | No. of mice receovered [23]: 0 | No. of mice receovered [24]: 0 | No. of mice receovered [25]: 0 | No. of mice receovered [26]: 0 | No. of mice receovered [27]: 0 | Average survival [28]: >12 days | Survival [28]: 70% | No. of mice receovered [29]: 0 | No. of mice receovered [30]: 0 | No. of mice receovered [31]: 0 | No. of mice receovered [32]: 1 | No. of mice receovered [33]: 0 | Average survival [34]: >13 days | Survival [34]: 90% | Average survival [35]: >11 days | No. of mice receovered [36]: 0 | Average survival [37]: >12 days | Survival [37]: 60% | No. of mice receovered [38]: 0 | Average survival [39]: >11 days | Survival [39]: 60% | Average survival [40]: >10 days | Survival [40]: 40% | No. of mice receovered [41]: 1

The next lines start with the values.

MIC [1]: inactive
Structure (SMILES): CCc1n[nH]c(CC)c1CCCCCCOc1ccc(SC)cc1Cl

MIC [2]: 6 µg/mL (≈ 17.9 µM)
Structure (SMILES): CCc1n[nH]c(CC)c1CCCCCCOc1ccc(Cl)cc1

MIC [2]: 6 µg/mL (≈ 17.1 µM)
Structure (SMILES): CCc1n[nH]c(CC)c1CCCCCOc1ccc(OC)cc1Cl

MIC [1]: inactive
Structure (SMILES): CCc1n[nH]c(CC)c1CCCCCCOc1cc(Cl)c(OC)cc1Cl
